Legend:
[1] = system: L02; experiment: Antiproliferative activity against human HL-7702 cells after 48 hrs by MTT assay; format: functional, cell-based; conditions: L02, 48 h
Outline: (§1)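 MTT read-out of antiproliferative activity across cancer lines HepG-2, NCI-H460, MGC-803, A549 and MG-63 and normal liver line HL-7702. IC50 given as mean ± S.D. of three separate experiments, each run in triplicate.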

[2] = Inhibition of TNF-alpha induced NF-kappaB activation in human A549 cells after 7 hrs by Bright-Glo luciferase reporter gene assay; format: cell-based
Outline: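 A549 cells transiently cotransfected with an NF-κB-Luc reporter and stimulated with TNF-α. Luciferase read-out of inhibition gives IC50, the mean of at least three independent experiments each with triplicates.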

[3] = system: HepG2; experiment: Antiproliferative activity against human HepG2 cells after 48 hrs by MTT assay; format: functional, cell-based; conditions: HepG2, 48 h; outline: as §1
[4] = system: NCI-H460; experiment: Antiproliferative activity against human NCI-H460 cells after 48 hrs by MTT assay; format: functional, cell-based; conditions: NCI-H460, 48 h; outline: as §1
[5] = system: MGC-803; experiment: Antiproliferative activity against human MGC803 cells after 48 hrs by MTT assay; format: functional, cell-based; conditions: MGC-803, 48 h; outline: as §1
[6] = system: A549; experiment: Antiproliferative activity against human A549 cells after 48 hrs by MTT assay; format: functional, cell-based; conditions: A549, 48 h; outline: as §1
[7] = system: MG-63; experiment: Antiproliferative activity against human MG63 cells after 48 hrs by MTT assay; format: functional, cell-based; conditions: MG-63, 48 h; outline: as §1
[8] = system: SK-OV-3; experiment: Growth inhibition of cisplatin sensitive human SKOV3 cells after 48 hrs by MTT assay; format: functional, cell-based; conditions: SK-OV-3, 48 h
Outline: (§2)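 MTT growth inhibition in the paired ovarian lines, cisplatin-sensitive SK-OV-3 and cisplatin-resistant SK-OV-3/CDDP. IC50 given as mean ± S.D. of three separate experiments, each in triplicate.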

[9] = Growth inhibition of cisplatin-resistant human SKOV3/DDP cells after 48 hrs by MTT assay; format: functional; conditions: SK-OV-3, 48 h; outline: as §2
[10] = Selectivity ratio of IC50 for cisplatin-resistant human SKOV3/DDP cells to IC50 for cisplatin sensitive human SKOV3 cells; format: functional
Outline: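 IC50 determined in resistant SK-OV-3/CDDP cells divided by IC50 in parental SK-OV-3 cells. Each IC50 by MTT, three separate experiments each in triplicate.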

[11] = Homo sapiens, A549, 7 h, read-out: IC50

| Compound | IC50 [1] [µM] | IC50 [2, 11] [µM] | IC50 [3] [µM] | IC50 [4] [µM] | IC50 [5] [µM] | IC50 [6] [µM] | IC50 [7] [µM] | IC50 [8] [µM] | IC50 [9] [µM] | Ratio IC50 [10] | IC50 ([2]; a549) |
| --- | --- | --- | --- | --- | --- | --- | --- | --- | --- | --- | --- |
| CCOP(=O)(OCC)C(Nc1ccc(CC(=O)NCCCNC(=O)[C@@]2(C)CC[C@]3(C)CC[C@]4(C)C(=CC(=O)[C@@H]5[C@@]6(C)CC[C@H](OC(C)=O)C(C)(C)[C@@H]6CC[C@]54C)[C@@H]3C2)cc1)c1ccc(F)cc1 (stereo partly drawn) | > 50 | 3.01 | 15.3 | 14.9 | 16.3 | 15 | 13.7 | 10.1 | 13.4 | 1.32 | – |
| CCOP(=O)(OCC)C(Nc1ccc(CC(=O)NCCCNC(=O)[C@@]2(C)CC[C@]3(C)CC[C@]4(C)C(=CC(=O)[C@@H]5[C@@]6(C)CC[C@H](O)C(C)(C)[C@@H]6CC[C@]54C)[C@@H]3C2)cc1)c1cccc(Br)c1 (stereo partly drawn) | > 50 | – | > 50 | > 50 | > 50 | > 50 | > 50 | – | – | – | Not Active |
| CCOP(=O)(OCC)C(Nc1ccc(CC(=O)NCCCCNC(=O)[C@@]2(C)CC[C@]3(C)CC[C@]4(C)C(=CC(=O)[C@@H]5[C@@]6(C)CC[C@H](O)C(C)(C)[C@@H]6CC[C@]54C)[C@@H]3C2)cc1)c1ccc(OC)cc1 (stereo partly drawn) | > 50 | 13.1 | 32.2 | 24 | 22.2 | 25.2 | 17.2 | – | – | – | – |
| CCOP(=O)(OCC)C(Nc1ccc(CC(=O)NCCCCNC(=O)[C@@]2(C)CC[C@]3(C)CC[C@]4(C)C(=CC(=O)[C@@H]5[C@@]6(C)CC[C@H](O)C(C)(C)[C@@H]6CC[C@]54C)[C@@H]3C2)cc1)c1cccc(OC)c1 (stereo partly drawn) | > 50 | 29.4 | 46.4 | 39.2 | > 50 | 48.3 | 45.6 | – | – | – | – |
| CC1(C)[C@@H](O)CC[C@]2(C)[C@H]3C(=O)C=C4[C@@H]5C[C@@](C)(C(=O)O)CC[C@]5(C)CC[C@@]4(C)[C@]3(C)CC[C@@H]12 [ENOXOLONE] | > 50 | > 30 | 44.5 | 37.6 | > 50 | 36.1 | > 50 | 45.6 | 49.4 | 1.08 | – |
| CCOP(=O)(OCC)C(Nc1ccc(CC(=O)NCCCNC(=O)[C@@]2(C)CC[C@]3(C)CC[C@]4(C)C(=CC(=O)[C@@H]5[C@@]6(C)CC[C@H](OC(C)=O)C(C)(C)[C@@H]6CC[C@]54C)[C@@H]3C2)cc1)c1ccc(OC)cc1 (stereo partly drawn) | > 50 | 5.03 | 19.3 | 18.8 | 18.2 | 19.3 | 19.1 | – | – | – | – |

— ChEMBL document CHEMBL4382268, “Glycyrrhetinic acid derivatives containing aminophosphonate ester species as multidrug resistance reversers that block the NF-κB pathway and cell proliferation” (Bioorg Med Chem Lett, 2018)
